A short description of the experiment: Binding affinity to pig pancreatic cholesterol esterase. Further details: species or system Sus scrofa. The essentials:
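Porcine enzyme assayed in 0.1 M Hepes, pH 7, with 6 mM taurocholate and 1 mM p-nitrophenylbutyrate substrate; hydrolysis followed at 405 nm. Inhibition constants derived from double reciprocal and Dixon plots, and for high-affinity inhibitors from Straus-Goldstein plots.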
In turn, `O=c1oc(OCCBr)cc2ccc([N+](=O)[O-])cc12` displayed a Ki of 50 µM.

The compound `O=c1oc(OCCC2CCCC2)c(Cl)c2ccccc12` came in with a Ki of 0.26 µM.

`COc1oc(=O)c2cc(NC(=O)c3ccccc3)ccc2c1Cl` yielded a Ki of more than 250 µM.

`COc1oc(=O)c2cc(NC(=O)C3CCCCC3)ccc2c1Cl` showed a Ki of more than 25 µM.

The compound `CCCCOc1oc(=O)c2ccccc2c1Cl` registered a Ki of 6.5 µM.

`Nc1ccc2c(Cl)c(OCCBr)oc(=O)c2c1`: the Ki stood at 26 µM.

In turn, `O=c1oc(OCCCC2CCCCC2)c(Cl)c2ccccc12` showed a Ki of 0.18 µM.

`O=c1oc(OCCC2CCCCC2)c(Cl)c2ccccc12` yielded a Ki of 1.2 µM.

Compound `O=c1oc(OCCCBr)c(Cl)c2ccc([N+](=O)[O-])cc12` displayed a Ki of 1.6 µM.

Consider `COc1oc(=O)c2cc(N)ccc2c1Cl`, for which affinity was put at a Ki of 17 µM.

As for `O=c1oc(OC2CCCC2)c(Cl)c2ccccc12`, the Ki was 0.95 µM.

In turn, `O=c1oc(OCC2CCCC2)c(Cl)c2ccccc12` registered a Ki of 0.36 µM.

Take `COc1oc(=O)c2cc([N+](=O)[O-])ccc2c1Cl`: affinity was put at a Ki of 19 µM.

With `O=c1oc(OCCCC2CCCC2)c(Cl)c2ccccc12`, the affinity corresponds to a Ki of 0.019 µM.

As to `O=c1oc(OCCC2CCCCC2)cc2ccc([N+](=O)[O-])cc12`, the Ki was more than 100 µM.

In turn, `O=c1oc(OC2CCCCC2)c(Cl)c2ccccc12` yielded a Ki of 1.2 µM.

Take `O=c1oc(OCC2CCCCC2)c(Cl)c2ccccc12`: the Ki is 1.8 µM.

In turn, `O=c1oc(OCCC2CCCCC2)c(Cl)c2ccc([N+](=O)[O-])cc12` gave a Ki of 0.7 µM.

Compound `O=c1oc(OCCCBr)cc2ccc([N+](=O)[O-])cc12` had a Ki of 33 µM.

Consider `CCCOc1oc(=O)c2ccccc2c1C(=O)C(F)(F)F`, for which the Ki is more than 25 µM.

Regarding `O=c1oc(OCC2CCCCC2)c(Cl)c2ccc([N+](=O)[O-])cc12`, affinity was put at a Ki of 5.7 µM.

The compound `O=c1oc(OC2CCC(C3CCCCC3)CC2)c(Cl)c2ccccc12` (stereo not given) displayed a Ki of 0.19 µM.

The compound `O=C(c1c(OCCC2CCCCC2)oc(=O)c2ccccc12)C(F)(F)F` registered a Ki of 73 µM.

In the case of `O=c1oc(OCC2CCCCC2)cc2ccc([N+](=O)[O-])cc12`, the Ki was 54 µM.

Regarding `CCCOc1oc(=O)c2ccccc2c1Cl`, the Ki was determined as 3.6 µM.

In the case of `O=c1oc(OCCCCCC2CCCCC2)c(Cl)c2ccccc12`, the Ki worked out at 62 µM.

Turning to `O=C(c1c(OCC2CCCCC2)oc(=O)c2ccccc12)C(F)(F)F`, the Ki is more than 100 µM.

`Nc1ccc2cc(OCCBr)oc(=O)c2c1` gave a Ki of more than 100 µM.

`O=c1oc(OCCBr)c(Cl)c2ccc([N+](=O)[O-])cc12` came in with a Ki of 0.26 µM.

`O=c1oc(OCCCCC2CCCCC2)c(Cl)c2ccccc12`: the Ki worked out at 0.011 µM.

A word on the Ki: it is a measure of affinity in units of concentration, obtained from inhibition or displacement. Read a low Ki as higher affinity.

Values taken from ChEMBL document CHEMBL1157173, “Isocoumarin-based inhibitors of pancreatic cholesterol esterase” (Bioorg Med Chem, 2008).
